Reference: paper PMC7750258 (Progress in neuro-psychopharmacology & biological psychiatry, 2020)
Read-outs that look alike come from different tables or passages of the source.

Experiments:
[1] = ref Huestis, 2007; Mazur et al., 2009; cited from earlier work
CB1 receptor [2] = target: T1, CB1 receptor (Mus musculus, UniProt P47746); test: Agonist-stimulated [35S]GTPγS binding in mouse cerebellar membranes; assay type: biochemical, ICR mice; settings: mouse cerebellum, both sexes
CB1 receptor [3] = target: CB1 receptor (Rattus norvegicus, UniProt P20272); test: Agonist-stimulated [35S]GTPγS binding in rat cerebellar membranes; assay type: biochemical, Sprague-Dawley rats; settings: rat cerebellum, both sexes
Sequence of CB1 receptor (Rattus norvegicus, UniProt P20272) (P20272 whole entry): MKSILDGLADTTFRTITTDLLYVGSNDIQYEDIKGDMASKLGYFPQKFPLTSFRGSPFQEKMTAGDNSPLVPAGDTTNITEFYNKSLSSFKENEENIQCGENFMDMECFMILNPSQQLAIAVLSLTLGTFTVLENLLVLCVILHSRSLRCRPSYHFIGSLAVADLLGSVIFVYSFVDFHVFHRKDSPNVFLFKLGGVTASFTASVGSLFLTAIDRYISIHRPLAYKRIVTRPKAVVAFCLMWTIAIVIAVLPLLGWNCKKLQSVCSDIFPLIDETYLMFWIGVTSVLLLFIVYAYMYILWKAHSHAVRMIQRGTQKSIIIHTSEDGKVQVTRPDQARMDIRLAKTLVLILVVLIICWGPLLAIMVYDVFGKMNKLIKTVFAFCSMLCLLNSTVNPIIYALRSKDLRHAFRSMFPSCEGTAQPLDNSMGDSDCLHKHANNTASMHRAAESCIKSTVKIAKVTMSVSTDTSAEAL

ICR mice [4] = test: Cannabinoid tetrad: rectal temperature; assay type: in vivo; settings: for effect on body temperature: ICR mice of both sexes; for Body Temperature ED50 (± SEM): i.p., n=6, maximal effect −6°C
Procedure, shortened: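 Adult drug-naïve ICR mice of both sexes (n=6 per sex per dose) received vehicle or test compound. Baseline rectal temperature was taken before injection. Temperature was re-measured immediately after a 10 min locomotor session that began 30 min post-injection. […] It came from least-squares linear regression on the linear part of the dose-effect curve against log10 dose.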

ICR mice [5] = test: Cannabinoid tetrad: ring immobility; assay type: in vivo; settings: for effect on ring immobility: ICR mice of both sexes; for Ring Immobility ED50 (± SEM): i.p., n=6, maximal effect 100% immobility
Procedure, shortened: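 Drug-naïve adult ICR mice, males and females (n=6 per sex per dose), were dosed with vehicle or test compound. At 50 min post-injection each mouse was placed on an elevated ring. Time spent immobile over 5 min was divided by 300 s and multiplied by 100 to give percent immobility.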

ICR mice [6] = test: Cannabinoid tetrad: locomotor activity; assay type: in vivo; settings: female and male ICR mice, i.p., 10 min session 30 min after injection
C57BL/6J mice = test: THC drug discrimination in mice; assay type: in vivo; settings: for substitution for the THC training dose: mice of both sexes; for ED50 (± SEM), THC drug discrimination: compound alone, i.p. 30 min pre-session
Sprague-Dawley rats = test: THC drug discrimination in rats; assay type: in vivo
rats = settings: ref Tseng and Craft (2001); cited from earlier work
CB1 receptor [7] = target: T1, CB1 receptor; test: [3H]CP55,940 displacement binding in mouse cerebellar membranes; parameters: species or system ICR mice; settings: read-out: CB1 Binding Affinity (Ki in nM), cerebellum, N = 4 / value

T1 sequence (P47746 whole entry): as the sequence (P20272 whole entry) above, with E95D counted along it

Compound: CCCCCc1cc(O)c2c(c1)OC(C)(C)[C@@H]1CCC(C(=O)O)=C[C@@H]21 [THC-COOH, 11-nor-9-carboxy-Δ^9-tetrahydrocannabinol]
- cannabimimetic effects [1]: lacks cannabimimetic effects

Compound: CCCCCc1cc(O)c2c(c1)OC(C)(C)[C@@H]1CCC(C)=C[C@@H]21 [THC, Δ^9-tetrahydrocanabinol]
- functional character in [35S]GTPγS assay (CB1 receptor [2]): partial agonists
- functional character in [35S]GTPγS assay (CB1 receptor [3]): partial agonists
- effect on body temperature (ICR mice [4]): decreases in body temperature
- effect on ring immobility (ICR mice [5]): clear and significant dose-dependent increases in ring immobility
- effect on locomotor activity (ICR mice [6]): Neither drug significantly decreased locomotor activity
- response rate compared to vehicle (C57BL/6J mice; all mice (15 female, 20 male), first and second THC dose-effect curves): significantly increased overall responding across both sexes at doses of 3 and 5.6 mg/kg during the first test and over a dose range of 3–10 mg/kg during the second test
- response rate compared to vehicle (C57BL/6J mice; female mice, subset n=8): but not in females
- response rate compared to vehicle (C57BL/6J mice; male mice, subset n=8): significantly decreased by 30 mg/kg THC
- substitution for the THC training dose (C57BL/6J mice): dose-dependently substituted for the 5.6 mg/kg training dose
- more potent in female than in male rats (Sprague-Dawley rats; THC drug discrimination): 2.8 fold
- substitution for the THC training dose (Sprague-Dawley rats; rats of both sexes): dose-dependently substituted for the 1.7 mg/kg training dose in both sexes
- response rate compared to vehicle (Sprague-Dawley rats; rats, both sexes): 3 mg/kg THC significantly decreased overall responding across both sexes

Compound: 11-OH-Δ^9-tetrahydrocannabinol [11-OH-THC]
- effect on body temperature (ICR mice [4]): decreases in body temperature
- greater potency than THC, hypothermia (ICR mice [4]; ICR mice, range across sexes): 7- to 31 fold
- Body Temperature ED50 (± SEM) (ICR mice [4]; female ICR mice): 0.19 (0.006–6.1)
- Body Temperature ED50 (± SEM) (ICR mice [4]; male ICR mice): 0.70 (0.22–2.26)
- effect on ring immobility (ICR mice [5]): clear and significant dose-dependent increases in ring immobility
- greater potency than THC, catalepsy (ICR mice [5]; ICR mice, range across sexes): 7- to 15 fold
- Ring Immobility ED50 (± SEM) (ICR mice [5]; female ICR mice): 0.16 (out of range)
- Ring Immobility ED50 (± SEM) (ICR mice [5]; male ICR mice): 0.57 (0.07–4.57)
- effect on locomotor activity (ICR mice [6]): Neither drug significantly decreased locomotor activity
- greater potency than THC in THC drug discrimination (C57BL/6J mice; C57Bl/6J mice, range across sexes): 7- to 9 fold
- more potent than THC in THC drug discrimination (C57BL/6J mice; female mice): 7 fold
- response rate compared to vehicle (C57BL/6J mice; female mice, subset n=8): but not in females
- ED50 (± SEM), THC drug discrimination (C57BL/6J mice; female mice, subset n=8): 0.28 mg/kg
- more potent than THC in THC drug discrimination (C57BL/6J mice; male mice): 9 fold
- response rate compared to vehicle (C57BL/6J mice; male mice, subset n=8): significantly decreased by 3 mg/kg 11-OH-THC
- ED50 (± SEM), THC drug discrimination (C57BL/6J mice; male mice, subset n=8): 0.24 mg/kg
- substitution for the THC training dose (C57BL/6J mice): dose-dependently substituted for THC
- potency in female vs male rats (rats): about twice as potent in female than male rats

Compound: Cc1c(C(=O)NN2CCCCC2)nn(-c2ccc(Cl)cc2Cl)c1-c1ccc(Cl)cc1 [rimonabant, 5-(4-chlorophenyl)-1-(2,4-dichlorophenyl)-4-methyl-N-(piperidin-1-yl)-1H-pyrazole-3-carboxamide]
- rightward shift of THC dose-effect curve (C57BL/6J mice; 1 mg/kg antagonist i.p. 10 min before THC, both sexes): ~ 7 fold
- effect of antagonist on substitution by 1 mg/kg 11-OH-THC (C57BL/6J mice; 1 mg/kg rimonabant or 3 mg/kg SR144528 i.p. 10 min prior, n=8/sex): blocked maximal substitution produced by 1 mg/kg 11-OH-THC
- response rate compared to vehicle (C57BL/6J mice; male mice, subset n=8): significantly suppressed compared to vehicle alone treatment

Compound: CCCCCCC(C)(C)c1ccc([C@@H]2C[C@H](O)CC[C@H]2CCCO)c(O)c1 [CP55,940]
- Ki (CB1 receptor [7]; female mice): 0.48 nM
- Ki (CB1 receptor [7]; male mice): 0.56 nM
